Values joined by “and” are separate entries in the source; they are usually repeats but may differ in a detail not shown here. Equal values may be shown once.
Assays:
[1] = system: colon cancer cell line HT-29 spheroids; test: Spheroid inhibition assay; assay type: cell-based, human
Procedure, shortened: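 HT-29 cells (≤6 passages) were seeded at 100–300 cells/well in low-adhesion plates. Medium was stem cell medium: DMEM:F12 with B27, 20 ng/mL EGF and 10 ng/mL FGF. After brief incubation, vehicle or test compound was added. After 3–7 days, spheroids of 50–150 μm were counted by phase-contrast microscopy as percent of vehicle. IC50 came from normalized sigmoidal regression; ≥3 replicates.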

[2] = system: HT-29 monolayer culture; test: Cell proliferation; assay type: cell-based, human; conditions: MTT, 60-72 h
Procedure, shortened: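 HT-29 cells kept as monolayers in DMEM:F-12 with 10% FBS and 1% penicillin/streptomycin, passaged before 70% confluence. About 2.5 × 10³ cells/well were incubated overnight (37 °C, 5% CO₂), then exposed to test compound for 60–72 h. MTT (5 mg/mL stock in PBS) was added for 2–3 h and crystals dissolved in DMSO. A590 was read and growth expressed as percent of vehicle; ≥3 replicates.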

[3] = system: pooled normal human plasma; test: Human plasma clotting time; assay type: biochemical; conditions: ∼34 to ∼68 s
Procedure, shortened: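 APTT was run in a fibrometer by one-stage recalcification. Test compound was mixed with citrated pooled normal human plasma and prewarmed APTT reagent (ellagic acid). After 4 min at 37 °C, clotting was started with prewarmed 25 mM CaCl₂ and time to clot recorded. A quadratic trend line fitted to the data gave the concentration doubling clotting time.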

[4] = Mouse tail bleeding study; assay type: in vivo, wild-type ICR mice; conditions: IV; NSGMs 1–100 mg/kg, enoxaparin 224 μg/kg
[5] = system: CD133+/CXCR4+ (Dual Hi) HT-29 xenografts; test: Dual Hi HT-29 xenograft after FUOX enrichment, oral G2C or IP G2.2; assay type: in vivo, NCr nude mice; conditions: experiment 2; G2.2 100 mg/kg IP 3 times/week, G2C 100 mg/kg PO 5 times/week, 3 weeks
Procedure, shortened: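 1 × 10⁵ CD133⁺/CXCR4⁺ HT-29 cells were injected subcutaneously into NCr nude mice. Palpable tumors received 50 mg/kg 5-FU plus 5 mg/kg oxaliplatin IP weekly for 3 weeks. Mice were randomized to vehicle or test compound 100 mg/kg PO 5 times/week for 3 weeks, or, in a second experiment, parent 100 mg/kg IP 3 times/week. Xenograft single cells were assessed for 1–3° spheroids. CD133/CXCR4/LGR5 cells were quantified by flow cytometry (30 min staining, 4 °C).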

[6] = system: colon xenografts; conditions: cited from earlier work
[7] = HT-29 spheroids, relative to G2.2

Row | Compound | fold better than G2.2 (spheroid potency, IC50 gain) [1, 7] | cytotoxicity under monolayer conditions [2] | concentration required for 2-fold increase in APTT [3] | blood loss, tail bleeding [4] | also measured
1 | O=c1c(OS(=O)(=O)[O-])c(-c2ccc(OS(=O)(=O)[O-])c(OS(=O)(=O)[O-])c2)oc2cc(OS(=O)(=O)[O-])cc(OCC3CCC(COc4cc(OS(=O)(=O)[O-])cc5oc(-c6ccc(OS(=O)(=O)[O-])c(OS(=O)(=O)[O-])c6)c(OS(=O)(=O)[O-])c(=O)c45)CC3)c12.[Na+].[Na+].[Na+].[Na+].[Na+].[Na+].[Na+].[Na+] (centres unmarked) [MQD1, Sodium 4-(5-((4-(((2-(3,4-Bis(sulfonatooxy)phenyl)-4-oxo-3,7-bis(sulfonatooxy)-4H-chromen-5-yl)oxy)methyl)cyclohexyl)methoxy)-4-oxo-3,7-bis(sulfonatooxy)-4H-chromen-2-yl)-1,2-phenylene Bis(sulfate)] | 7.3 fold and ~9 fold | did not display significant cytotoxicity |  |  | 
2 | enoxaparin [reference compound] |  |  | 3 µM | significantly higher blood loss | 
3 | O=c1c(OS(=O)(=O)[O-])c(-c2ccc(OS(=O)(=O)[O-])cc2OS(=O)(=O)[O-])oc2cc(OS(=O)(=O)[O-])cc(OCC3CCC(COc4cc(OS(=O)(=O)[O-])cc5oc(-c6ccc(OS(=O)(=O)[O-])cc6OS(=O)(=O)[O-])c(OS(=O)(=O)[O-])c(=O)c45)CC3)c12.[Na+].[Na+].[Na+].[Na+].[Na+].[Na+].[Na+].[Na+] (centres unmarked) [MMD1, Sodium 4-(5-((4-(((2-(2,4-Bis(sulfonatooxy)phenyl)-4-oxo-3,7-bis(sulfonatooxy)-4H-chromen-5-yl)oxy)methyl)cyclohexyl)methoxy)-4-oxo-3,7-bis(sulfonatooxy)-4H-chromen-2-yl)-1,3-phenylene Bis(sulfate)] | 1.7 fold | did not display significant cytotoxicity |  |  | 
4 | O=c1c(OS(=O)(=O)[O-])c(-c2ccc(OS(=O)(=O)[O-])c(OS(=O)(=O)[O-])c2)oc2cc(OS(=O)(=O)[O-])cc(OCCCOc3cc(OS(=O)(=O)[O-])cc4oc(-c5ccc(OS(=O)(=O)[O-])c(OS(=O)(=O)[O-])c5)c(OS(=O)(=O)[O-])c(=O)c34)c12.[Na+].[Na+].[Na+].[Na+].[Na+].[Na+].[Na+].[Na+] [G2.2, Sodium 4-(5-(3-((2-(3,4-Bis(sulfonatooxy)phenyl)-4-oxo-3,7-bis(sulfonatooxy)-4H-chromen-5-yl)oxy)propoxy)-4-oxo-3,7-bis(sulfonatooxy)-4H-chromen-2-yl)-1,2-phenylene Bis(sulfate)] |  |  | 900 µM |  | tumor growth compared to vehicle [5]: seemed to reduce tumor growth; expression of BMI-1 (CSC self-renewal marker) [6]: significant reduction in the expression of BMI-1; expression of colon CSC markers [6]: inhibited the expression of CD133^+, CXCR4^+, DCAMLK1, and/or LGR5 markers; growth of colon xenografts and toxicity ([6]; parenterally administered): inhibits the growth of colon xenografts without any toxicity to vital organs or bleeding consequences
5 | O=c1cc(-c2ccc(OS(=O)(=O)[O-])cc2)oc2cc(OS(=O)(=O)[O-])cc(OCC3CCC(COc4cc(OS(=O)(=O)[O-])cc5oc(-c6ccc(OS(=O)(=O)[O-])cc6)cc(=O)c45)CC3)c12.[Na+].[Na+].[Na+].[Na+] (centres unmarked) [MAD1, Sodium 4-Oxo-5-((4-(((4-oxo-7-(sulfonatooxy)-2-(4-(sulfonatooxy)phenyl)-4H-chromen-5-yl)oxy)methyl)cyclohexyl)methoxy)-2-(4-(sulfonatooxy)phenyl)-4H-chromen-7-yl Sulfate] |  | did not display significant cytotoxicity |  |  | fold weaker than G2.2 (spheroid potency) [1, 7]: about 1.6 fold; fold lower potency than MQD1 ([1]; eight (MQD1) to four (MAD1) sulfate groups): 11.4 fold
6 | CC(C)CCC[C@@H](C)[C@H]1CC[C@H]2[C@@H]3CC=C4C[C@@H](OCCCCCCCCOc5cc(-c6oc7cc(OS(=O)(=O)[O-])cc(OCCCOc8cc(OS(=O)(=O)[O-])cc9oc(-c%10ccc(OS(=O)(=O)[O-])c(OS(=O)(=O)[O-])c%10)c(OS(=O)(=O)[O-])c(=O)c89)c7c(=O)c6OS(=O)(=O)[O-])ccc5OS(=O)(=O)[O-])CC[C@]4(C)[C@H]3CC[C@]12C.[Na+].[Na+].[Na+].[Na+].[Na+].[Na+].[Na+] [G8C, Sodium 4-(5-(3-((2-(3-((8-(((8S,9S,10R,13R,14S,17R)-10,13-Dimethyl-17-((R)-6-methylheptan-2-yl)-2,3,4,7,8,9,10,11,12,13,14,15,16,17-tetradecahydro-1H-cyclopenta[a]phenanthren-3-yl)oxy)octyl)oxy)-4-(sulfonatooxy)phenyl)-4-oxo-3,7-bis(sulfonatooxy)-4H-chromen-5-yl)oxy)propoxy)-4-oxo-3,7-bis(sulfonatooxy)-4H-chromen-2-yl)-1,2-phenylene Bis(sulfate)] |  | significantly cytotoxic at ∼100 μM | ~37 µM | did not exhibit much tail bleeding phenotype | 
